Experiment [1] can be described thus: Inhibition of Escherichia coli ACC expressed in Escherichia coli BL21(DE3) pLysS incubated for 45 mins in presence of ATP and acetyl coA by fluorescence polarization assay. In a few lines: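 E. coli BC (1 nM), biotinylated BCCP (2 nM) and CT (1 nM), His-tag purified then size-exclusion purified, preincubated with inhibitor in 100 mM HEPES pH 8.0, 15 mM KHCO3, 20 mM MgCl2. ADP detected by Transcreener fluorescence polarization; Morrison fit for Ki when tight binding; triplicate.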
(In general: In fluorescence polarisation assays a small probe gives low polarisation when free and higher when bound to something large.)

The subject of experiment [2] is Escherichia coli. Kind of experiment: Antibacterial activity against Escherichia coli K12 incubated for 24 hrs by microbroth dilution method. The format is functional. (In general: Dilution methods test growth across graded concentrations, often in twofold steps.)
For experiment [3], the system named is Escherichia coli. The experiment can be described thus: Antibacterial activity against acrAB knockout Escherichia coli MG1655 incubated for 24 hrs in presence of PMBN by microbroth dilution method. The experiment is classed as functional.
Experiment [4] has as its system Escherichia coli. Kind of experiment: Antibacterial activity against tolC knockout Escherichia coli incubated for 24 hrs by microbroth dilution method. The format is functional.
Experiment [5] relates to Escherichia coli. Kind of experiment: Antibacterial activity against tolC knockout Escherichia coli incubated for 24 hrs in presence of PMBN by microbroth dilution method. The format is functional.

In brackets after ≈: the same amount, converted by molar mass. Bounds are passed on as bounds.

Consider `C#CCCCCOCCOCCOCCOCCOCCOCCOCCOCCOCCOc1ccc(Br)c(-c2cc3cnc(N)nc3nc2N)c1Br`, for which the IC50 (commonly the concentration needed to halve the response being measured) in experiment [1] amounted to 98 nM. Also, the MIC (as a rule, the smallest concentration in the dilution series that meets the test's criterion for growth inhibition) against Escherichia coli [2] is more than 25 µM; in the experiment with Escherichia coli [3] it was 15 µM; in the experiment on Escherichia coli [4], 25 µM (≈ 22.2 µg/mL); in the experiment with Escherichia coli [5], 12.5 µM.

For `C#CCCCCOCCOCCOCCOCCOCCOCCOCCOCCOCCOCCOCCOCCOc1ccc(Br)c(-c2cc3cnc(N)nc3nc2N)c1Br`, the IC50 in experiment [1] was found to be 82 nM. In addition, the MIC against Escherichia coli [2] was more than 25 µM; with Escherichia coli [3] it was more than 25 µM; against Escherichia coli [4] it was 25 µM (≈ 25.5 µg/mL).

Turning to `CC(C)[C@H](NC(=O)C[C@H](NC(=O)CCCCCCCCCCn1cc(CCCCOCCOCCOCCOCCOCCOCCOc2cc(Br)c(-c3cc4cnc(N)nc4nc3N)c(Br)c2)nn1)c1ccccc1)C(=O)[C@@H]1C(=O)NC(=O)[C@H]1C`, in experiment [1], the IC50 is 3.53 nM. Further, the values for the MIC in the experiment with Escherichia coli [3], against Escherichia coli [4] and with Escherichia coli [5] were more than 25 µM, 6.25 µM (≈ 8.28 µg/mL) and 0.78 µM, respectively.

With `C#CCCCCOCCOCCOCCOc1ccc(Br)c(-c2cc3cnc(N)nc3nc2N)c1Br`, the IC50 in experiment [1] came out at 19 nM. In addition, the MIC was more than 25 µM in the experiment on Escherichia coli [2], 3.13 µM with Escherichia coli [3] and 1.56 µM in the experiment with Escherichia coli [5].

On to `C#CCCCCOCCOCCOCCOCCOCCOCCOc1cc(Br)c(-c2cc3cnc(N)nc3nc2N)c(Br)c1`, for which the IC50 in experiment [1] turned out to be 849 nM. The MIC in the experiment on Escherichia coli [3] and in the experiment on Escherichia coli [5] was more than 25 µM in each case.

As to `C#CCCCCOCCOCCOCCOCCOCCOCCOCCOCCOCCOCCOCCOCCOCCOCCOCCOc1ccc(Br)c(-c2cc3cnc(N)nc3nc2N)c1Br`, the IC50 in experiment [1] turned out to be 64 nM. The minimum inhibitory concentration (MIC) with Escherichia coli [2] is more than 25 µM; with Escherichia coli [3] it was more than 25 µM; against Escherichia coli [4], 25 µM (≈ 28.8 µg/mL); in the experiment with Escherichia coli [5] it was 12.5 µM.

Consider `C#CCCCCOCCOCCOCCOCCOCCOCCOc1ccc(Br)c(-c2cc3cnc(N)nc3nc2N)c1Br`, for which the IC50 in experiment [1] stood at 32 nM. The MIC was more than 25 µM with Escherichia coli [2] and 6.25 µM in the experiment on Escherichia coli [3].

Take `C#CCCCCOCCOCCOCCOCCOCCOCCOCCOCCOCCOCCOCCOCCOCCOCCOCCOCCOCCOCCOc1ccc(Br)c(-c2cc3cnc(N)nc3nc2N)c1Br`: in experiment [1], the IC50 was 126 nM. Also, the MIC in the experiment on Escherichia coli [3] is more than 25 µM; in the experiment with Escherichia coli [4], more than 25 µM; with Escherichia coli [5], 12.5 µM.

These data come from ChEMBL document CHEMBL5236612, “Heterobivalent Inhibitors of Acetyl-CoA Carboxylase: Drug Target Residence Time and Time-Dependent Antibacterial Activity” (J Med Chem, 2022).
